One block for each compound: values may come before it.
Tests used:
[1] = target: T1, Prostaglandin E2 receptor EP1 subtype (Homo sapiens, UniProt P34995); test: Displacement of [3H]PGE2 from human EP1 receptor expressed in CHOK1 cells; type: cell-based, CHO-K1
T1 sequence (P34995 whole entry): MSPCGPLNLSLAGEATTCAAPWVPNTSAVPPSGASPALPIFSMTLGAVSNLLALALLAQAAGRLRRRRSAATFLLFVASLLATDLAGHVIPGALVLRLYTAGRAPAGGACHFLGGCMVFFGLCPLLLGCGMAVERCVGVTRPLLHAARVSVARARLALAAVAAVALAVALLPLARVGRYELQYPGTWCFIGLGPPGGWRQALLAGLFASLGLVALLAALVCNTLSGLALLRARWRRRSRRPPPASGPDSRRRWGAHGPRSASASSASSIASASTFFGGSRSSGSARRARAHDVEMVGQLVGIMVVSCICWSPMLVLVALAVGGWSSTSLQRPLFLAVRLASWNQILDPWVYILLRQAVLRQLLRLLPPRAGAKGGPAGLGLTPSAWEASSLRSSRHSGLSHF
Summary of the method: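 Membranes from CHO-K1 cells stably transfected with human EP1 cDNA were incubated with competing compound and [3H]-PGE2 (3 nM final) for 30 min at 30 °C. Bound radioactivity was counted by liquid scintillation. Values are means of at least three experiments.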

[2] = test system: Rattus norvegicus; test: Drug level in complete Freund's adjuvant-induced hypersensitivity rat blood at 10 mg/kg, po; type: ADME, organism-based; design: dose 10 mg/kg, route oral; details: in vivo, read-out: Drug uptake
Summary of the method: (§1)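 Blood was sampled from the rats in the CFA hypersensitivity efficacy study, seven per dose group, and analysed by bioanalysis. Rats were dosed orally at 1, 3 and 10 mg/kg.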

[3] = target: T2, Prostaglandin E2 receptor EP3 subtype (Homo sapiens, UniProt P43115); test: Antagonist activity against EP3 receptor by FLIPR assay; type: functional
T2 sequence (P43115 whole entry): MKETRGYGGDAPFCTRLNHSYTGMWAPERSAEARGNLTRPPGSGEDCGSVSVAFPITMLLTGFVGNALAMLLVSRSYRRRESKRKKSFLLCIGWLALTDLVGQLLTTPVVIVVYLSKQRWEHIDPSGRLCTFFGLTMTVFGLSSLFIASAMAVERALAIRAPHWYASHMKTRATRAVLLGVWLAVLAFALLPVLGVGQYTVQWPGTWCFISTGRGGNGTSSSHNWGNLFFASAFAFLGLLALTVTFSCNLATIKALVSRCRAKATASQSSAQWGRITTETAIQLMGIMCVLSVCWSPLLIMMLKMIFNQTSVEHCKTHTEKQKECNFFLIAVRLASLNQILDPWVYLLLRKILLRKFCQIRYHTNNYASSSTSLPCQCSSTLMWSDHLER

[4] = Ratio of drug level in brain to blood in complete Freund's adjuvant-induced hypersensitivity rat; type: ADME, tissue-based
[5] = test system: Liver; test: Metabolic stability assessed as intrinsic clearance in human liver microsome; type: ADME; details: microsomes
Summary of the method: (§2)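 Intrinsic clearance was measured in liver microsomes and expressed as mL/min/g liver. Values come from a single experiment.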

[6] = target: T1, Prostaglandin E2 receptor EP1 subtype; test: Antagonist activity against human EP1 receptor expressed in CHOK1 cells assessed as inhibition of PGE2-induced intracellular calcium mobilization by FLIPR assay; type: functional, cell-based, CHO-K1
[7] = test system: Rattus norvegicus; test: Drug level in complete Freund's adjuvant-induced hypersensitivity rat blood at 1 mg/kg, po; type: ADME, organism-based; design: dose 1 mg/kg, route oral; details: in vivo, read-out: Drug uptake; summary of the method: as §1
[8] = test system: Rattus norvegicus; test: Inhibition of complete Freund's adjuvant-induced hypersensitivity in orally dosed rat; type: functional; details: po
Summary of the method: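 Rats with CFA-induced inflammatory hypersensitivity were dosed orally, seven per dose group, with celecoxib 10 mg/kg po as comparator. Readout was taken 1 h after dosing. ED50 was calculated from the dose-response, and significance was reported at p < 0.05, 0.01 and 0.001.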

[9] = test system: Rattus norvegicus; test: Drug level in complete Freund's adjuvant-induced hypersensitivity rat blood at 3 mg/kg, po; type: ADME, organism-based; design: dose 3 mg/kg, route oral; details: in vivo, read-out: Drug uptake; summary of the method: as §1
[10] = test system: Liver; test: Metabolic stability assessed as intrinsic clearance in rat liver microsome; type: ADME; details: microsomes; summary of the method: as §2
[11] = target: T3, Thromboxane A2 receptor (Homo sapiens, UniProt P21731); test: Antagonist activity against TP receptor by FLIPR assay; type: functional
T3 sequence (P21731 whole entry): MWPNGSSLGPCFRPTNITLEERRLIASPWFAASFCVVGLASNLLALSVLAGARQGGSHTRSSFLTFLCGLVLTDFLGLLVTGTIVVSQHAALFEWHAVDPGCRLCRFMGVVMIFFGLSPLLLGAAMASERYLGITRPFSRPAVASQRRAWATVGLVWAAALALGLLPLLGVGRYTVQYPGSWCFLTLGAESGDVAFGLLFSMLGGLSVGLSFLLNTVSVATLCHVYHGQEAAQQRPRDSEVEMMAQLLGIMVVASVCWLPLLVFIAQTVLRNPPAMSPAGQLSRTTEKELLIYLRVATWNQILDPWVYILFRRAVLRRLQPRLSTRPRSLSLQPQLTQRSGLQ

IC50 ([1]; read-out: Log IC50 (converted)): 63.1 nM
concentration [2]: 6.04 µM
Ki [3]: 794 nM
Kp [4]: 0.05
CL [5]: 3.6 mL/min/g
Ki ([6]; read-out: Log Ki (converted)): 20 nM
concentration [7]: 440 nM
concentration [9]: 1230 nM
CL [10]: 4.3 mL/min/g
SMILES: CC(C)Cc1cn(-c2cccc(C(=O)[O-])n2)c2cc(Cl)ccc12.[Na+]
ED50 [8]: 2.17 mg/kg

IC50 ([1]; read-out: Log IC50 (converted)): 31.6 nM
CL [5]: 2.7 mL/min/g
CL [10]: 1.9 mL/min/g
SMILES: CC(C)(C)Cc1cn(-c2nc(C(=O)[O-])cs2)c2cc(Cl)ccc12.[Na+]

IC50 ([1]; read-out: Log IC50 (converted)): 1000 nM
SMILES: CN(C)C(=O)c1cn(-c2nc(C(=O)O)cs2)c2cc(Cl)ccc12

IC50 ([1]; read-out: Log IC50 (converted)): > 1000 nM
SMILES: CC(C)Cc1cn(-c2ccccc2C(=O)O)c2cc(Cl)ccc12

IC50 ([1]; read-out: Log IC50 (converted)): 3.98 nM
Ki [3]: 398 nM
Ki ([6]; read-out: Log Ki (converted)): 0.2 nM
Ki [11]: 50.1 nM
SMILES: CC(C)Cc1cn(-c2nc(C(=O)O)cs2)c2cc(Br)ccc12

IC50 ([1]; read-out: Log IC50 (converted)): 39.8 nM
SMILES: CC(C)Cc1cn(-c2nc(C(=O)O)cs2)c2cc(F)ccc12

IC50 ([1]; read-out: Log IC50 (converted)): > 1000 nM
SMILES: CN(C)Cc1cn(-c2nc(C(=O)O)cs2)c2cc(Cl)ccc12

IC50 ([1]; read-out: Log IC50 (converted)): 158 nM
SMILES: CC(C)Cc1cn(-c2nc(CC(=O)O)cs2)c2cc(Cl)ccc12

IC50 ([1]; read-out: IC50): 6.3 nM
Ki [3]: 316 nM
CL [5]: 2.2 mL/min/g
Ki ([6]; read-out: Ki): 0.5 nM
Ki [11]: 31.6 nM
CL [10]: 12 mL/min/g
SMILES: CC(C)Cc1cn(-c2nc(C(=O)[O-])cs2)c2cc(Cl)ccc12.[Na+]

IC50 ([1]; read-out: Log IC50 (converted)): > 1000 nM
SMILES: O=C(O)c1csc(-n2ccc3ccc(Cl)cc32)n1

IC50 ([1]; read-out: Log IC50 (converted)): 100 nM
SMILES: CC(C)Cc1cn(-c2ncc(C(=O)O)s2)c2cc(Cl)ccc12

IC50 ([1]; read-out: Log IC50 (converted)): 158 nM
Ki ([6]; read-out: Log Ki (converted)): 12.6 nM
SMILES: CC(C)Cc1cn(-c2nc(C(=O)O)cs2)c2ccccc12

IC50 ([1]; read-out: Log IC50 (converted)): 50.1 nM
SMILES: CC(C)Cc1cn(-c2ccc(C(=O)O)s2)c2cc(Cl)ccc12

IC50 ([1]; read-out: Log IC50 (converted)): 39.8 nM
SMILES: Cc1c(CC(C)C)c2ccc(Cl)cc2n1-c1nc(C(=O)O)cs1

IC50 ([1]; read-out: Log IC50 (converted)): 6.31 nM
SMILES: CC(C)Cc1cn(Cc2nc(C(=O)O)cs2)c2cc(Cl)ccc12

IC50 ([1]; read-out: Log IC50 (converted)): 126 nM
SMILES: CCc1cn(-c2nc(C(=O)O)cs2)c2cc(Cl)ccc12

IC50 ([1]; read-out: Log IC50 (converted)): 100 nM
SMILES: CC(C)C(=O)c1cn(-c2nc(C(=O)O)cs2)c2cc(Cl)ccc12

Second part, the compound before the results:

SMILES: CC(C)Cc1cn(CC(=O)O)c2cc(Cl)ccc12
IC50 ([1]; read-out: Log IC50 (converted)): > 1000 nM

SMILES: CC(C)(C)CCc1cn(-c2nc(C(=O)[O-])cs2)c2cc(Cl)ccc12.[Na+]
IC50 ([1]; read-out: Log IC50 (converted)): 6.31 nM
Ki [3]: 398 nM
CL [5]: 2.1 mL/min/g
Ki ([6]; read-out: Log Ki (converted)): 3.98 nM
Ki [11]: 79.4 nM
CL [10]: 1.3 mL/min/g

SMILES: CCCc1cn(-c2nc(C(=O)[O-])cs2)c2cc(Cl)ccc12.[Na+]
IC50 ([1]; read-out: Log IC50 (converted)): 31.6 nM
CL [5]: 1.3 mL/min/g
CL [10]: 11 mL/min/g

SMILES: CN(C)CCc1cn(-c2nc(C(=O)O)cs2)c2cc(Cl)ccc12
IC50 ([1]; read-out: Log IC50 (converted)): > 1000 nM

SMILES: CC(C)Cc1cn(-c2cccc(C(=O)O)c2)c2cc(Cl)ccc12
IC50 ([1]; read-out: Log IC50 (converted)): 631 nM

SMILES: CC(C)Cc1cn(-c2nc(C(=O)O)cs2)c2ccc(Cl)cc12
IC50 ([1]; read-out: Log IC50 (converted)): 39.8 nM

SMILES: O=C(O)c1csc(-n2cc(CC(F)(F)F)c3ccc(Cl)cc32)n1
IC50 ([1]; read-out: Log IC50 (converted)): 251 nM

SMILES: CC(C)Cc1cn(-c2nc(C(=O)O)co2)c2cc(Cl)ccc12
IC50 ([1]; read-out: Log IC50 (converted)): 7.94 nM
Ki ([6]; read-out: Log Ki (converted)): 1 nM

SMILES: CC(C)Cc1cn(-c2nc(C(=O)O)cs2)c2cc(C(F)(F)F)ccc12
IC50 ([1]; read-out: Log IC50 (converted)): 12.6 nM
Ki [3]: 501 nM
Ki ([6]; read-out: Log Ki (converted)): 0.0631 nM

SMILES: Cc1ccc2c(CC(C)C)cn(-c3nc(C(=O)O)cs3)c2c1
IC50 ([1]; read-out: Log IC50 (converted)): 10 nM

SMILES: CC(C)Cc1cn(-c2ccc(C(=O)[O-])o2)c2cc(Cl)ccc12.[Na+]
IC50 ([1]; read-out: Log IC50 (converted)): 25.1 nM
Ki [3]: 501 nM
CL [5]: 5.4 mL/min/g
Ki ([6]; read-out: Log Ki (converted)): 1.26 nM
Ki [11]: 398 nM
CL [10]: 35 mL/min/g

SMILES: CC(C)c1cn(-c2nc(C(=O)O)cs2)c2cc(Cl)ccc12
IC50 ([1]; read-out: Log IC50 (converted)): 39.8 nM

SMILES: O=C(O)c1csc(-n2cc(Cc3ccccc3)c3ccc(Cl)cc32)n1
IC50 ([1]; read-out: Log IC50 (converted)): 158 nM
Ki ([6]; read-out: Log Ki (converted)): 63.1 nM

Source: ChEMBL document CHEMBL1144841, “Discovery of a novel indole series of EP1 receptor antagonists by scaffold hopping” (Bioorg Med Chem Lett, 2008)
